Experimental data reported in ChEMBL document CHEMBL3259739, “Synthesis and structure-activity relationship of trisubstituted thiazoles as Cdc7 kinase inhibitors” (Eur J Med Chem, 2014).
pIC50: −log10 of the molar value.

Tested on: not listed separately
Assay: Intrinsic clearance in rat liver microsomes at 1 uM after 30 mins by reverse phase HPLC analysis in presence of NADPH
Format: ADME
Settings: read-out: CLH
In short: (§1)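 Reactions were stopped with MeCN after 0 or 30 min. Samples were analysed by reverse-phase HPLC–tandem MS to give intrinsic clearance (µl/min/mg).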

| Structure (SMILES) | microsomal CLint at 1 µM [µL/min/mg] |
| --- | --- |
| CN(C)c1nc(-c2ccnc(N)n2)sc1C(N)=O | 26 |
| NC(=O)c1sc(-c2ccnc(N)n2)nc1-c1cc(Cl)cc(Cl)c1 | 69 |
| NC(=O)c1sc(-c2ccnc(N)n2)nc1-c1ccccc1F | < 14 |
| NC(=O)c1sc(-c2ccnc(N)n2)nc1-c1ccccc1C(F)(F)F | < 14 |
| Cc1ccc(-c2nc(-c3ccnc(N)n3)sc2C(N)=O)c(Cl)c1 | 140 |
| NC(=O)c1sc(-c2ccnc(N)n2)nc1-c1cc(F)ccc1F | 28 |

Target: T1, CDC7/DBF4 (Cell division cycle 7-related protein kinase/Activator of S phase kinase) (Homo sapiens, UniProt O00311)
T1 sequence (Q9UBU7 whole entry): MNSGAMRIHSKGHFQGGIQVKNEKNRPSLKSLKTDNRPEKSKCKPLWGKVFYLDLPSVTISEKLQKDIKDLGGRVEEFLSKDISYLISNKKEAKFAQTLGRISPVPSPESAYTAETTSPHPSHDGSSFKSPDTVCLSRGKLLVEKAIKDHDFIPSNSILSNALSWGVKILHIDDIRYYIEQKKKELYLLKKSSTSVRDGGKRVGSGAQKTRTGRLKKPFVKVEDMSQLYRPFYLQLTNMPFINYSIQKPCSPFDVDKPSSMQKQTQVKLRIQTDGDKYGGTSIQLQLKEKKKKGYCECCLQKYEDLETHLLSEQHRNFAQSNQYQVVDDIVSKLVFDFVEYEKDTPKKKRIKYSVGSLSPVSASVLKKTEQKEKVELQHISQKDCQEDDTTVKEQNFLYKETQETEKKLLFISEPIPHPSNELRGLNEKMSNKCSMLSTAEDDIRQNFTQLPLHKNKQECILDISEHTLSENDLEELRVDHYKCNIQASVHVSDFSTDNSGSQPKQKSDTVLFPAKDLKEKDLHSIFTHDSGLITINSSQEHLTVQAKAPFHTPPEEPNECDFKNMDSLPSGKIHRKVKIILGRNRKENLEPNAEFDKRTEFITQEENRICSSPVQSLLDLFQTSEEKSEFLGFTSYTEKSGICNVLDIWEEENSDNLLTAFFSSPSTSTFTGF
T1 sequence (O00311 whole entry): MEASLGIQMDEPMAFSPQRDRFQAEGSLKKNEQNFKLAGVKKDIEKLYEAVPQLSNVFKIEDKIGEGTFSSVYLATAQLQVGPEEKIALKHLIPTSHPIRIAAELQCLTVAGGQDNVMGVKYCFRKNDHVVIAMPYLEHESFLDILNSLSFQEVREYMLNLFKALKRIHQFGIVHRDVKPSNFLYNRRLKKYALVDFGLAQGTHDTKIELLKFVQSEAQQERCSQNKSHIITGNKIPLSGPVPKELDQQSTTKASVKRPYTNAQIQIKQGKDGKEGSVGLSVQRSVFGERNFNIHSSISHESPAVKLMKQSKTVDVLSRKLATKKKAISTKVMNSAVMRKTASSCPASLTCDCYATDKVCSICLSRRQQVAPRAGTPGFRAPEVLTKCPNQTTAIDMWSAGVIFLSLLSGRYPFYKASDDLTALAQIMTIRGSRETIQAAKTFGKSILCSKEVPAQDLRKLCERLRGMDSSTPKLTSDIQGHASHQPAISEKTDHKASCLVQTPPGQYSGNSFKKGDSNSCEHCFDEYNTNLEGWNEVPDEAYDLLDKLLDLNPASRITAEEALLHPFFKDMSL
Assay: Inhibition of Cdc7/Dbf4 (unknown origin)-mediated phosphorylation of MCM2 by protein-A luminescent proximity homogenous assay
Format: protein-complex assay
Settings: not given

| Structure (SMILES) | pIC50 |
| --- | --- |
| CCOC(=O)c1sc(-c2ccccn2)nc1O | < 3.90 |
| CCOC(=O)c1sc(-c2ccncc2)nc1OC | 4.76 |
| CCOC(=O)c1cnc(-c2ccncc2)s1 | 4.62 |
| CCOC(=O)c1sc(-c2cnccn2)nc1O | 4.58 |
| c1ccc(-c2nc(-c3ccncc3)sc2-c2nnco2)cc1 | 5.41 |
| c1ccc(-c2nc(-c3ccncc3)sc2-c2nn[nH]n2)cc1 | 6.34 |
| CN(C)c1nc(-c2ccnc(N)n2)sc1C(N)=O | 7.69 |
| CCOC(=O)c1sc(-c2ccncc2)nc1NCc1ccccc1 | 4.42 |
| NC(=O)c1sc(-c2ccnc(N)n2)nc1-c1cc(Cl)cc(Cl)c1 | 7.21 |
| CCOC(=O)c1sc(-c2ccncc2)nc1-c1ccc2ccccc2c1 | < 3.90 |
| CCOC(=O)c1sc(-c2ccccc2)nc1O | 4.33 |
| CCOC(=O)c1sc(-c2ccncc2)nc1Nc1ccccc1 | < 3.90 |
| CCOC(=O)c1sc(-c2ccncc2)nc1-c1ccc(F)cc1Cl | 5.99 |
| CCOC(=O)c1sc(-c2ccnc(CC)c2)nc1O | 5.12 |
| NNC(=O)c1sc(-c2ccncc2)nc1-c1ccccc1 | 6.33 |
| N#Cc1sc(-c2ccncc2)nc1-c1ccccc1 | 4.99 |
| CCOC(=O)c1sc(-c2ccncc2)nc1-c1ccccc1Cl | 6.28 |
| CCOC(=O)c1sc(-c2ccncc2)nc1-c1cccc(Cl)c1Cl | 6.35 |
| CCOC(=O)c1sc(-c2cccnc2)nc1O | 4.49 |
| O=C(O)c1sc(-c2ccncc2)nc1-c1ccccc1 | 6.76 |
| CCOC(=O)c1sc(C(C)(C)C)nc1O | < 3.90 |
| CCOC(=O)c1sc(-c2ccnc(N)n2)nc1O | 7.38 |
| O=C(NCc1ccccc1)c1sc(-c2ccncc2)nc1O | 4.94 |
| CCOC(=O)c1sc(-c2ccncc2)nc1-c1ccccc1O | 5.49 |
| CCOC(=O)c1sc(-c2ccncc2)nc1-c1ccccc1 | 4.69 |

| Structure (SMILES) | pIC50 |
| --- | --- |
| COc1nc(-c2ccncc2)sc1C(N)=O | 7.02 |
| CCOC(=O)c1sc(-c2ccncc2)nc1NC | 5.13 |
| CCOC(=O)c1sc(-c2ccncc2)nc1-c1ccc(OC)cc1Cl | 6.07 |
| CCOC(=O)c1sc(-c2ccncc2)nc1N | 5.38 |
| NC(=O)c1sc(-c2ccncc2)nc1O | 6.94 |
| NC(=O)c1sc(-c2ccnc(N)n2)nc1-c1ccccc1F | 7.75 |
| CCOC(=O)c1sc(-c2ccncc2)nc1N(C)C | 6.17 |
| NC(=O)c1sc(-c2ccncc2)nc1-c1ccccc1 | 7.00 |
| CCOC(=O)c1sc(-c2cc(N)ncn2)nc1-c1ccccc1 | < 3.90 |
| CN(C)C(=O)c1sc(-c2ccncc2)nc1O | 4.61 |
| CCOC(=O)c1sc(-c2ccnc(N)c2)nc1-c1ccccc1 | 4.70 |
| NC(=O)c1sc(-c2ccnc(N)n2)nc1-c1ccccc1C(F)(F)F | 7.74 |
| NC(=O)c1sc(-c2ccncc2)nc1-c1ccc(Cl)cc1Cl | 7.84 |
| CCOC(=O)c1sc(-c2ccncc2)nc1-c1cccnc1 | 5.08 |
| CNC(=O)c1sc(-c2ccncc2)nc1O | 5.05 |
| Cc1ccc(-c2nc(-c3ccnc(N)n3)sc2C(N)=O)c(Cl)c1 | 8.22 |
| NC(=O)c1sc(-c2ccnc(N)n2)nc1-c1cc(F)ccc1F | 7.48 |
| CCOC(=O)c1sc(-c2ccc(OC)cc2)nc1O | < 3.90 |
| CCOC(=O)c1sc(-c2ccncc2)nc1-c1ccc(Cl)cc1Cl | 6.01 |
| O=C(NO)c1sc(-c2ccncc2)nc1-c1ccccc1 | 5.77 |
| O=C1Nc2ccccc2Nc2nc(-c3ccncc3)sc21 | 6.98 |
| CCOC(=O)c1sc(-c2ccncc2)nc1C | 4.60 |
| O=C(O)c1sc(-c2ccncc2)nc1O | 5.21 |
| CCOC(=O)c1sc(-c2ccsc2)nc1O | 4.53 |

Tested on: not listed separately
Assay: Intrinsic clearance in human liver microsomes at 1 uM after 30 mins by reverse phase HPLC analysis in presence of NADPH
Format: ADME
Settings: read-out: CLH
In short: as §1

| Structure (SMILES) | microsomal CLint at 1 µM [µL/min/mg] |
| --- | --- |
| CN(C)c1nc(-c2ccnc(N)n2)sc1C(N)=O | 23 |
| NC(=O)c1sc(-c2ccnc(N)n2)nc1-c1cc(Cl)cc(Cl)c1 | 67 |
| NC(=O)c1sc(-c2ccnc(N)n2)nc1-c1ccccc1F | < 14 |
| NC(=O)c1sc(-c2ccnc(N)n2)nc1-c1ccccc1C(F)(F)F | < 14 |
| Cc1ccc(-c2nc(-c3ccnc(N)n3)sc2C(N)=O)c(Cl)c1 | < 14 |
| NC(=O)c1sc(-c2ccnc(N)n2)nc1-c1cc(F)ccc1F | < 14 |

Target: CDC7/DBF4 (Cell division cycle 7-related protein kinase/Activator of S phase kinase) (Homo sapiens) (UniProt Q9UBU7+O00311)
Sequence (O00311 whole entry, looked up): as the sequence (O00311 whole entry) above
Sequence (Q9UBU7 whole entry, looked up): as the sequence (Q9UBU7 whole entry) above
Assay: Ratio of IC50 for Cdc7/Dbf4 in human HCT116 cells to IC50 for Cdc7/Dbf4 (unknown origin)
Format: cell-based
Settings: HCT-116

| Structure (SMILES) | Ratio IC50 |
| --- | --- |
| COc1nc(-c2ccncc2)sc1C(N)=O | > 100 |
| NC(=O)c1sc(-c2ccncc2)nc1-c1ccccc1 | > 100 |
| NC(=O)c1sc(-c2ccncc2)nc1-c1ccc(Cl)cc1Cl | > 100 |

Organism: Homo sapiens
Assay: Selectivity ratio of IC50 for CDK2/Cyclin-E (unknown origin) to IC50 for Cdc7/Dbf4 (unknown origin)
Settings: not given

| Structure (SMILES) | Ratio IC50 |
| --- | --- |
| O=C1Nc2ccccc2Nc2nc(-c3ccncc3)sc21 | 11 |

Target: T1, CDC7/DBF4 (Cell division cycle 7-related protein kinase/Activator of S phase kinase)
Assay: Inhibition of Cdc7/Dbf4 in human HCT116 cells assessed as reduction of MCM2 phosphorylation after 14 hrs
Format: cell-based, HCT-116
Settings: not given
In short: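 HCT-116 cells were exposed to inhibitor across a 22-point dose response for 14 h. They were then immunostained for phospho-serine MCM2 using an Alexa Fluor 488 secondary, with a Hoechst nuclear counterstain. The percentage of cells with phospho-MCM2 signal above a threshold was scored by high-content imaging, and IC50 values were derived from that.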

| Structure (SMILES) | pIC50 |
| --- | --- |
| CN(C)c1nc(-c2ccnc(N)n2)sc1C(N)=O | 5.73 |
| NC(=O)c1sc(-c2ccnc(N)n2)nc1-c1cc(Cl)cc(Cl)c1 | 5.07 |
| COc1nc(-c2ccncc2)sc1C(N)=O | 5.00 |
| NC(=O)c1sc(-c2ccncc2)nc1O | < 4.30 |
| NC(=O)c1sc(-c2ccnc(N)n2)nc1-c1ccccc1F | 5.97 |
| NC(=O)c1sc(-c2ccncc2)nc1-c1ccccc1 | 4.63 |
| NC(=O)c1sc(-c2ccnc(N)n2)nc1-c1ccccc1C(F)(F)F | 5.69 |
| NC(=O)c1sc(-c2ccncc2)nc1-c1ccc(Cl)cc1Cl | 4.94 |
| Cc1ccc(-c2nc(-c3ccnc(N)n3)sc2C(N)=O)c(Cl)c1 | 5.85 |
| NC(=O)c1sc(-c2ccnc(N)n2)nc1-c1cc(F)ccc1F | 5.44 |

Target: Cyclin-dependent kinase 2/cyclin E1 (Homo sapiens, UniProt P24941)
Assay: Inhibition of CDK2/Cyclin-E (unknown origin) using maltose binding protein as substrate by HTRF assay
Format: protein-complex assay
Settings: not given

| Structure (SMILES) | pIC50 |
| --- | --- |
| CCOC(=O)c1sc(-c2ccccn2)nc1O | < 3.90 |
| CCOC(=O)c1sc(-c2ccncc2)nc1OC | < 3.90 |
| CCOC(=O)c1cnc(-c2ccncc2)s1 | < 3.90 |
| CCOC(=O)c1sc(-c2cnccn2)nc1O | < 3.90 |
| c1ccc(-c2nc(-c3ccncc3)sc2-c2nnco2)cc1 | < 3.90 |
| c1ccc(-c2nc(-c3ccncc3)sc2-c2nn[nH]n2)cc1 | < 3.90 |
| CN(C)c1nc(-c2ccnc(N)n2)sc1C(N)=O | 4.74 |
| CCOC(=O)c1sc(-c2ccncc2)nc1NCc1ccccc1 | < 3.90 |
| NC(=O)c1sc(-c2ccnc(N)n2)nc1-c1cc(Cl)cc(Cl)c1 | < 3.90 |
| CCOC(=O)c1sc(-c2ccncc2)nc1-c1ccc2ccccc2c1 | < 3.90 |
| CCOC(=O)c1sc(-c2ccccc2)nc1O | < 3.90 |
| CCOC(=O)c1sc(-c2ccncc2)nc1Nc1ccccc1 | < 3.90 |
| CCOC(=O)c1sc(-c2ccncc2)nc1-c1ccc(F)cc1Cl | < 3.90 |
| CCOC(=O)c1sc(-c2ccnc(CC)c2)nc1O | < 3.90 |
| NNC(=O)c1sc(-c2ccncc2)nc1-c1ccccc1 | < 3.90 |
| N#Cc1sc(-c2ccncc2)nc1-c1ccccc1 | < 3.90 |
| CCOC(=O)c1sc(-c2ccncc2)nc1-c1ccccc1Cl | < 3.90 |
| CCOC(=O)c1sc(-c2ccncc2)nc1-c1cccc(Cl)c1Cl | < 3.90 |
| CCOC(=O)c1sc(-c2cccnc2)nc1O | < 3.90 |
| O=C(O)c1sc(-c2ccncc2)nc1-c1ccccc1 | < 3.90 |
| CCOC(=O)c1sc(C(C)(C)C)nc1O | < 3.90 |
| CCOC(=O)c1sc(-c2ccnc(N)n2)nc1O | < 3.90 |
| O=C(NCc1ccccc1)c1sc(-c2ccncc2)nc1O | 4.28 |
| CCOC(=O)c1sc(-c2ccncc2)nc1-c1ccccc1O | < 3.90 |
| CCOC(=O)c1sc(-c2ccncc2)nc1-c1ccccc1 | < 3.90 |

| Structure (SMILES) | pIC50 |
| --- | --- |
| COc1nc(-c2ccncc2)sc1C(N)=O | 5.24 |
| CCOC(=O)c1sc(-c2ccncc2)nc1NC | < 3.90 |
| CCOC(=O)c1sc(-c2ccncc2)nc1-c1ccc(OC)cc1Cl | < 3.90 |
| CCOC(=O)c1sc(-c2ccncc2)nc1N | < 3.90 |
| NC(=O)c1sc(-c2ccncc2)nc1O | < 3.90 |
| NC(=O)c1sc(-c2ccnc(N)n2)nc1-c1ccccc1F | < 3.90 |
| CCOC(=O)c1sc(-c2ccncc2)nc1N(C)C | < 3.90 |
| NC(=O)c1sc(-c2ccncc2)nc1-c1ccccc1 | 4.47 |
| CCOC(=O)c1sc(-c2cc(N)ncn2)nc1-c1ccccc1 | < 3.90 |
| CN(C)C(=O)c1sc(-c2ccncc2)nc1O | < 3.90 |
| CCOC(=O)c1sc(-c2ccnc(N)c2)nc1-c1ccccc1 | < 3.90 |
| NC(=O)c1sc(-c2ccnc(N)n2)nc1-c1ccccc1C(F)(F)F | 4.46 |
| NC(=O)c1sc(-c2ccncc2)nc1-c1ccc(Cl)cc1Cl | 6.15 |
| CCOC(=O)c1sc(-c2ccncc2)nc1-c1cccnc1 | < 3.90 |
| CNC(=O)c1sc(-c2ccncc2)nc1O | < 3.90 |
| Cc1ccc(-c2nc(-c3ccnc(N)n3)sc2C(N)=O)c(Cl)c1 | 5.15 |
| NC(=O)c1sc(-c2ccnc(N)n2)nc1-c1cc(F)ccc1F | 4.46 |
| CCOC(=O)c1sc(-c2ccc(OC)cc2)nc1O | < 3.90 |
| CCOC(=O)c1sc(-c2ccncc2)nc1-c1ccc(Cl)cc1Cl | < 3.90 |
| O=C(NO)c1sc(-c2ccncc2)nc1-c1ccccc1 | < 3.90 |
| O=C1Nc2ccccc2Nc2nc(-c3ccncc3)sc21 | 5.92 |
| CCOC(=O)c1sc(-c2ccncc2)nc1C | < 3.90 |
| O=C(O)c1sc(-c2ccncc2)nc1O | < 3.90 |
| CCOC(=O)c1sc(-c2ccsc2)nc1O | < 3.90 |
